# Data: ChEMBL document CHEMBL1127823, “The effect of fluorine substitution on the metabolism and antimalarial activity of amodiaquine” (J Med Chem, 1994)
# Tests used:
# Plasmodium falciparum [1] = assay: Antimalarial activity against Plasmodium falciparum K1; format: functional, organism-based
# In short: (§1)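 P. falciparum (Thai isolates; K1 uncloned, T9-96 cloned) kept in continuous culture in human erythrocytes, RPMI 1640 with 25 mM HEPES, 32 mM NaHCO3, 10% human serum, gassed 3% O2/4% CO2/93% N2. 48-h assay at 1% initial parasitaemia, 5% haematocrit; drugs from ethanol stocks (final <1% ethanol).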
# [2] = pKa value of compound was evaluated; format: physicochemical
# Plasmodium falciparum [3] = assay: Antimalarial activity against Plasmodium falciparum T9-96; format: functional, organism-based; in short: as §1
IC50 (Plasmodium falciparum [1]) [µM],pKa [2],IC50 (Plasmodium falciparum [3]) [µM],Structure (SMILES)
0.042,3.96,0.037,CCN(CC)Cc1cc(Nc2ccnc3cc(Cl)ccc23)cc(F)c1O
0.056,3.42,0.04,CCN(CC)Cc1cc(Nc2ccnc3cc(Cl)ccc23)c(F)c(F)c1O

# Second part, the molecule before the results:
Structure (SMILES),IC50 (Plasmodium falciparum [1]) [µM],pKa [2],IC50 (Plasmodium falciparum [3]) [µM]
CCN(CC)Cc1cc(Nc2ccnc3cc(Cl)ccc23)ccc1F,0.059,4.39,0.04
CCN(CC)Cc1c(O)cc(F)c(Nc2ccnc3cc(Cl)ccc23)c1F,0.041,2.59,0.034
CCN(CC)Cc1c(O)c(F)c(F)c(Nc2ccnc3cc(Cl)ccc23)c1F,0.5,2.17,0.291
CCN(CC)Cc1cc(Nc2ccnc3cc(Cl)ccc23)ccc1O,0.024,4.95,0.02
